# The source made the active and inactive calls. The calls are words filed in the database; no cut-off is given here.
# Legend:
# HCT-116 [1] = assay: Downregulation of human MET protein expression in HCT116 cells up to 10 uM after 24 hrs by Western blotting analysis; format: functional, cell-based
# In short: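 HCT116 cells seeded 4×10^5/well, treated next day with a concentration series (solvent control 1% EtOH) for 24 h; whole-cell lysates, equal protein by BCA, 4–12% SDS-PAGE, PVDF transfer, anti-Met immunoblot with chemiluminescent detection.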
# Liver [2] = assay: Metabolic stability in CD1 mouse liver microsomes assessed as compound remaining at 1 uM after 5 mins by HPLC-MS analysis; format: ADME
# In short: (§1)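 Pooled female CD1 mouse liver microsomes, 0.5 mg/mL protein final, in 100 mM phosphate pH 7.4 at 37 °C; compound 1 μM final, with or without NADPH-regenerating system; 3 min to 2 h; quenched with ethyl acetate, harmine internal standard; HPLC-MS (MRM); % remaining versus t0 peak-area ratio; triplicate.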
# Liver [3] = assay: Metabolic stability in CD1 mouse liver microsomes assessed as compound remaining at 1 uM after 30 mins by HPLC-MS analysis in presence of NADPH; format: ADME; settings: 0.5 h; in short: as §1
# [4] = Half life in phosphate buffer at 25 ug/ml at pH 7.4 by HPLC-MS analysis; format: physicochemical
# In short: (§2)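 Compound (10 μL of 25 μg/mL) spiked into 100 μL of 100 mM phosphate buffer, pH 4.88 or pH 7.4, incubated 0.25 min to 24 h; ethyl acetate extraction with harmine internal standard; HPLC-MS (MRM); remaining amount from calibration curve.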
# [5] = Half life in phosphate buffer at 25 ug/ml at pH 4.88 by HPLC-MS analysis; format: physicochemical; in short: as §2
# Liver [6] = assay: Metabolic stability in CD1 mouse liver microsomes assessed as compound remaining at 1 uM after 60 mins by HPLC-MS analysis in presence of NADPH; format: ADME; settings: 1 h; in short: as §1
# Liver [7] = assay: Metabolic stability in CD1 mouse liver microsomes assessed as compound remaining at 1 uM after 3 mins by HPLC-MS analysis in presence of NADPH; format: ADME; settings: 0.05 h; in short: as §1
# [8] = Half life in CD1 mouse liver microsomes at 1 uM by HPLC-MS analysis in presence of NADPH; format: ADME
# Liver [9] = assay: Metabolic stability in CD1 mouse liver microsomes assessed as compound remaining at 1 uM after 30 mins by HPLC-MS analysis; format: ADME; settings: 0.5 h; in short: as §1
# HCT-116 [10] = assay: Metabolic stability in human HCT116 cells at 25 ug/ml up to 24 hrs by HPLC-MS analysis; format: ADME, cell-based; settings: hct-116, 24 h
# In short: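 HCT116 lysate diluted in 25 mM Tris-HCl pH 8.0 to 0.7 mg/mL protein, 100 μL; incubated with compound (10 μL of 25 μg/mL) 0.25 min to 24 h; ethyl acetate extraction with harmine; HPLC-MS (MRM); remaining amount from calibration curve.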
# HCT-116 [11] = assay: Antiproliferative activity against human HCT116 cells after 48 hrs by MTT assay; format: functional, cell-based; settings: HCT-116, 48 h
# Liver [12] = assay: Metabolic stability in CD1 mouse liver microsomes assessed as compound remaining at 1 uM after 5 mins by HPLC-MS analysis in presence of NADPH; format: ADME; in short: as §1
# Liver [13] = assay: Metabolic stability in CD1 mouse liver microsomes assessed as compound remaining at 1 uM after 15 mins by HPLC-MS analysis in presence of NADPH; format: ADME; settings: 0.25 h; in short: as §1
# Liver [14] = assay: Metabolic stability in CD1 mouse liver microsomes assessed as compound remaining at 1 uM after 3 mins by HPLC-MS analysis; format: ADME; settings: 0.05 h; in short: as §1
# Liver [15] = assay: Metabolic stability in CD1 mouse liver microsomes assessed as compound remaining at 1 uM after 15 mins by HPLC-MS analysis; format: ADME; settings: 0.25 h; in short: as §1
# Liver [16] = assay: Metabolic stability in CD1 mouse liver microsomes assessed as compound remaining at 1 uM after 60 mins by HPLC-MS analysis; format: ADME; settings: 1 h; in short: as §1
# Liver [17] = assay: Metabolic stability in CD1 mouse liver microsomes assessed as compound remaining at 1 uM after 120 mins by HPLC-MS analysis; format: ADME; settings: 2 h; in short: as §1
# Liver [18] = assay: Metabolic stability in CD1 mouse liver microsomes assessed as compound remaining at 1 uM after 120 mins by HPLC-MS analysis in presence of NADPH; format: ADME; settings: 2 h; in short: as §1
# [19] = molecular target: T1, Vascular endothelial growth factor A, long form (Homo sapiens, UniProt P15692); assay: Inhibition of VEGF-A production in human HCT116 cells after 12 hrs by alphaLISA assay; format: cell-based, HCT-116
# T1 sequence (P15692 whole entry): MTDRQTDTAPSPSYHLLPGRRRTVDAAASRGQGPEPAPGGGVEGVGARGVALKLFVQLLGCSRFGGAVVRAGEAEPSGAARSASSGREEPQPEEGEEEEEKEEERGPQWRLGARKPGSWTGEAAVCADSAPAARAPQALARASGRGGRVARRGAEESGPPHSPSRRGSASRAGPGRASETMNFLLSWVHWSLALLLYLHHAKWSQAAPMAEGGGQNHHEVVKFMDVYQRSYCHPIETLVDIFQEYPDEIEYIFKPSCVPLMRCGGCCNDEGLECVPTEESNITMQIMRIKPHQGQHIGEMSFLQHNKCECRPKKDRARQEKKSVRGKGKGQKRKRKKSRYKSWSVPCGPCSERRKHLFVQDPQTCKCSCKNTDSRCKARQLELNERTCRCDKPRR
# Plasma = assay: Metabolic stability in mouse plasma at 25 ug/ml up to 24 hrs by HPLC-MS analysis; format: ADME, cell-free
# In short: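 Compound (10 μL of 25 μg/mL) added to 100 μL mouse serum, incubated 0.25 min to 24 h; ethyl acetate plus harmine quench/extraction, dried, reconstituted in acetonitrile; HPLC-MS (MRM); remaining amount from calibration curve.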
# HCT-116 [20] = assay: Antitumor activity against human HCT116 cells xenografted in ip dosed nu/nu mouse assessed as tumor growth inhibition administered for 16 days; format: functional, organism-based
# In short: (§3)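 Female nu/nu mice, 3–5 weeks old; 1×10^6 HCT116 cells in saline injected sc in left rear flank; daily ip 0.1 or 0.25 mg/kg (2 or 5 μg/mouse) or DMSO vehicle, 16 days; n = 7 treated, 6 vehicle; caliper volumes daily (W²×L×0.5); tumours starting above 100 mm³ excluded.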
# Mus musculus [21] = assay: Toxicity in nu/nu mouse xenografted with human HCT116 cells assessed as body weight loss at 0.1 to 0.25 mg/kg, ip for 16 days; format: organism-based, HCT-116; set-up: dose 0.1-0.25 mg/kg, route intraperitoneal; settings: in vivo, 384 h
# HCT-116 [22] = assay: Downregulation of VEGFR2 protein expression in human HCT116 cells xenografted in nu/nu mouse at 0.25 mg/kg, ip for 16 days by immunoblotting analysis; format: functional, organism-based; set-up: dose 0.25 mg/kg
# In short: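 Xenograft tumours harvested at the end of the daily ip efficacy study in nu/nu mice bearing sc HCT116 tumours were analysed by immunoblotting with anti-VEGFR2 antibody.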
# HCT-116 [23] = assay: Antitumor activity against human HCT116 cells xenografted in nu/nu mouse assessed as tumor growth inhibition at 0.1 mg/kg, ip for 16 days relative to control; format: functional; settings: HCT-116, ip, 384 h, route intraperitoneal, read-out: TGI; in short: as §3
# Mus musculus [24] = assay: Toxicity in nu/nu mouse xenografted with human HCT116 cells assessed as abnormal behavior at 0.1 to 0.25 mg/kg, ip for 16 days; format: organism-based, HCT-116; set-up: dose 0.1-0.25 mg/kg, route intraperitoneal; settings: in vivo, 384 h
Compound,Activity (HCT-116 [1]),Stability (Liver [2]),Stability (Liver [3]),half-life at 25 ug/ml [4],half-life at 25 ug/ml [5],Stability (Liver [6]),Stability (Liver [7]),half-life at 1 µM [8],Stability (Liver [9]),Stability (HCT-116 [10]),IC50 (HCT-116 [11]),Stability (Liver [12]),Stability (Liver [13]),Stability (Liver [14]),Stability (Liver [15]),Stability (Liver [16]),Stability (Liver [17]),Stability (Liver [18]),IC50 [19],Stability (Plasma),further results
CC[C@H](C)[C@H]1C(=O)N2CCC[C@H]2C(=O)O[C@H](C(C)(C)C)C[C@@H](C)C[C@H](O)[C@H](C)C2=N[C@@H](CCC(=O)N[C@@H](Cc3ccc(OC)cc3)C(=O)N(C)[C@@H](C)C(=O)N1C)CS2 [APRATOXIN S4],Active,70.8%,9.58%,> 24 h,> 24 h,10%,39.55%,< 5 min,73.85%,Stable,1.43 nM,32.2%,10.07%,87.05%,87.2%,87.1%,55.25%,6.02%,0.32 nM,Stable,–
CC[C@H](C)[C@H]1C(=O)N2CCC[C@H]2C(=O)O[C@H](C(C)(C)C)C[C@@H](C)C[C@H](O)C(C)(C)C2=N[C@@H](CCC(=O)N[C@@H](Cc3ccc(OC)cc3)C(=O)N(C)[C@@H](C)C(=O)N1C)CS2,Active,77.45%,4.83%,> 24 h,> 24 h,3.55%,37.2%,< 5 min,74.75%,Stable,1.99 nM,17.3%,8.28%,74.1%,63.45%,81.25%,70.05%,5.01%,0.47 nM,Stable,TGI (HCT-116 [20]): Dose-dependent effect; Activity (Mus musculus [21]): Non-toxic; Activity (HCT-116 [22]): Active; inhibition in vivo at 0.1 mg/kg (HCT-116 [23]): 50%; Activity (Mus musculus [24]): Non-toxic
CC[C@H](C)[C@H]1C(=O)N2CCC[C@H]2C(=O)O[C@H](C(C)(C)C)C[C@@H](C)C[C@H](O)[C@H](C)C2=N[C@H](CCC(=O)N[C@@H](Cc3ccc(OC)cc3)C(=O)N(C)[C@@H](C)C(=O)N1C)CS2,Active,71.4%,3.73%,> 24 h,> 24 h,6.06%,51.4%,< 5 min,56.05%,Stable,0.69 nM,17.8%,3.55%,83.1%,45.25%,48.45%,56.25%,5.63%,0.12 nM,Stable,–
CC[C@H](C)[C@H]1C(=O)N2CCC[C@H]2C(=O)O[C@H](C(C)(C)C)C[C@@H](C)C[C@H](O)CC2=N[C@@H](CCC(=O)N[C@@H](Cc3ccc(OC)cc3)C(=O)N(C)[C@@H](C)C(=O)N1C)CS2,Active,60.5%,6.1%,> 24 h,> 24 h,5.41%,54.95%,< 5 min,54.8%,Stable,1.25 nM,18.7%,52.4%,66.6%,76.55%,54.5%,53.85%,4.3%,0.3 nM,Stable,–
